ChEMBL document CHEMBL1157094, “Study on the constituents of Mexican propolis and their cytotoxic activity against PANC-1 human pancreatic cancer cells” (J Nat Prod, 2010)
Active and inactive are the calls of the source. The calls are words filed in the database; no cut-off is given here.

Experiments:
[1] = test system: PANC-1; experiment: Cytotoxicity against human PANC1 cells in nutrient-deprived condition assessed as preferential cell death after 24 hrs by WST-8 assay
[2] = test system: PANC-1; experiment: Induction of apoptosis in human PANC1 cells in nutrient-deprived condition assessed as membrane bleb formation at 12.5 uM after 24 hrs by phase-contrast microscopy; type: functional, cell-based
In short: (§1)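 PANC-1 cells were seeded at 2 × 10^4 per well and grown 24 h in DMEM at 37 °C under 5% CO2/95% air. They were then washed with PBS and switched to nutrient-deprived medium (NDM) containing test compound. After 24 h exposure at 12.5 µM, morphology was photographed under a phase-contrast microscope at 200× magnification.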

[3] = test system: PANC-1; experiment: Induction of apoptosis in human PANC1 cells in nutrient-deprived condition assessed as nuclear condensation at 12.5 uM after 24 hrs by phase-contrast microscopy; type: functional, cell-based
In short: as §1

[4] = test system: PANC-1; experiment: Induction of apoptosis in human PANC1 cells in nutrient-deprived condition assessed as nuclear fragmentation at 12.5 uM after 24 hrs by phase-contrast microscopy; type: functional, cell-based
In short: as §1

[5] = Cytotoxicity against human TIG3 cells after 24 hrs by WST-8 assay; settings: tig-3, 24 h

CCC(=O)O[C@H]1C(=O)c2c(O)cc(O)cc2O[C@@H]1c1ccccc1
PC50 [1]: 18.2 µM

COc1cc(/C=C/C(=O)OCC(COC(=O)/C=C/c2ccc(O)c(OC)c2)OC(C)=O)ccc1O
PC50 [1]: 25.8 µM

COc1cc(C=O)ccc1O [VANILLIN]
PC50 [1]: >100 µM

CC(C)C(=O)O[C@H]1C(=O)c2c(O)cc(O)cc2O[C@@H]1c1ccccc1
PC50 [1]: 19.8 µM

CC(=O)O[C@H]1C(=O)c2c(O)cc(O)cc2O[C@@H]1c1ccccc1
PC50 [1]: 36.6 µM

CC(=O)OCC(O)COC(=O)/C=C/c1ccc(O)cc1 (stereo not given)
PC50 [1]: >100 µM

CC(=O)OC(COC(=O)/C=C/c1ccc(O)cc1)COC(=O)/C=C/c1ccc(O)cc1
PC50 [1]: 38.8 µM

O=C1C[C@@H](c2ccc(O)cc2)Oc2cc(O)cc(O)c21 [NARINGENIN]
PC50 [1]: >100 µM

COc1cc(O)c2c(=O)cc(-c3ccccc3)oc2c1 [TECHTOCHRYSIN]
PC50 [1]: >100 µM

O=C(OC/C=C/c1ccccc1)c1ccccc1
PC50 [1]: >100 µM

CC(=O)OC(COC(=O)/C=C/c1ccc(O)cc1)COC(=O)/C=C/c1ccc(O)c(O)c1 (stereo not given)
PC50 [1]: 17.4 µM

C=C[C@H](c1ccc(O)c(OC)c1)c1c(O)cc(O)c2c(=O)cc(-c3ccccc3)oc12
PC50 [1]: 12.7 µM

COc1ccc(/C=C/C(=O)OCc2ccccc2)cc1OC
PC50 [1]: 58.8 µM

O=C(/C=C/c1ccc(O)cc1)OC/C=C/c1ccccc1
PC50 [1]: 38.2 µM

O=C(/C=C/c1ccc(O)cc1)OCc1ccccc1
PC50 [1]: 23.8 µM

COc1ccc(/C=C/C(=O)OC/C=C/c2ccccc2)cc1O
PC50 [1]: 31.7 µM

COc1cc(O)c2c(c1)O[C@H](c1ccccc1)[C@@H](OC(C)=O)C2=O
PC50 [1]: 75.3 µM

O=C(/C=C/c1ccccc1)OC/C=C/c1ccccc1
PC50 [1]: >100 µM

O=C(O)/C=C/c1ccccc1 [CINNAMIC ACID]
PC50 [1]: >100 µM

COc1cc(O)c2c(c1)O[C@H](c1ccccc1)[C@@H](O)C2=O
PC50 [1]: 74.2 µM

O=C1C[C@@H](c2ccccc2)Oc2cc(O)cc(O)c21 [PINOCEMBRIN]
PC50 [1]: 46.5 µM

O=c1c(O)c(-c2ccccc2)oc2cc(O)cc(O)c12 [GALANGIN]
PC50 [1]: 22.1 µM

C=C[C@H](c1ccc(O)c(OC)c1)c1c(O)cc(O)c2c(=O)c(O)c(-c3ccccc3)oc12
Activity [2]: Active
Activity [3]: Active
Activity [4]: Active
Activity [5]: Non-toxic
PC50 [1]: 4.6 µM

COc1cc(O)c2c(c1)O[C@H](c1ccccc1)CC2=O [PINOSTROBIN]
PC50 [1]: >100 µM

COc1cc(O)c2c(=O)c(O)c(-c3ccccc3)oc2c1 [IZALPININ]
PC50 [1]: >100 µM

COc1cc(O)cc2c1C(=O)[C@H](O)[C@@H](c1ccccc1)O2
PC50 [1]: >100 µM

COc1c(-c2ccc(O)cc2)oc2cc(O)ccc2c1=O
PC50 [1]: >100 µM

COc1ccc(/C=C/C(=O)O)cc1OC [O,O'-DIMETHYLCAFFEIC ACID]
PC50 [1]: >100 µM

O=C(/C=C/c1ccccc1)OCc1ccccc1 [BENZYL CINNAMATE]
PC50 [1]: >100 µM

COc1cc(/C=C/C(=O)OCc2ccccc2)ccc1O [BENZYL FERULATE]
PC50 [1]: 17 µM

O=c1cc(-c2ccc(O)cc2)oc2cc(O)cc(O)c12 [APIGENIN]
PC50 [1]: 89.5 µM

COc1cc(-c2oc3cc(O)cc(O)c3c(=O)c2OC)ccc1O [3,3'-O-DIMETHYLQUERCETIN]
PC50 [1]: 59.8 µM

CCC(C)C(=O)O[C@H]1C(=O)c2c(O)cc(OC)cc2O[C@@H]1c1ccccc1 (stereo not given in full)
PC50 [1]: 44.8 µM

COc1ccc(/C=C/C(=O)OC/C=C/c2ccccc2)cc1OC
PC50 [1]: 98.9 µM

O=c1cc(-c2ccccc2)oc2cc(O)cc(O)c12 [CHRYSIN]
PC50 [1]: 88.7 µM

COc1cc(/C=C/C(=O)O)ccc1O [FERULATE]
PC50 [1]: 66.6 µM

O=C(O)c1ccccc1 [BENZOIC ACID]
PC50 [1]: >100 µM

COc1cc(/C=C/C(=O)OCC(COC(=O)/C=C/c2ccc(O)cc2)OC(C)=O)ccc1O (stereo not given)
PC50 [1]: 32.7 µM

CC(C)CC(=O)O[C@H]1C(=O)c2c(O)cc(O)cc2O[C@@H]1c1ccccc1
PC50 [1]: 17.5 µM

O=C(O)/C=C/C=C/c1ccccc1 [JUAREZIC ACID]
PC50 [1]: >100 µM

O=C(O)/C=C/c1ccc(O)cc1 [COUMARIC ACID]
PC50 [1]: 77 µM
